ChEMBL document CHEMBL1125032, “Structure-activity relationship of antiestrogens. Effect of the side chain and its position on the activity of 2,3-diaryl-2H-1-benzopyrans” (J Med Chem, 1990)

Legend:
[1] = biological target: T1, Estrogen receptor (Rattus norvegicus) (UniProt P06211+Q62986); experiment: Relative binding affinity against estrogen receptor(ER); type: protein assay
Method in brief: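 Uterine cytosol came from immature rats primed with 0.1 µg E2 24 h before sacrifice. It was incubated 18–20 h at 4 °C, in triplicate, with competitor (10⁻⁴–10⁻⁹ M) and ³H-E2 (5×10⁻⁹ M) in TEA buffer, pH 7.4, containing 7% DMF. Free ligand was removed with charcoal-dextran (20 min), and bound radioactivity was measured by scintillation counting.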

[2] = biological target: Estrogen receptor beta (Rattus norvegicus) (UniProt Q62986); experiment: Mean percent inhibition of Estrogen receptor beta in rat; set-up: concentration or dose not given beside the values; conditions: concentration not given here
Method in brief: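 Immature female rats were dosed subcutaneously with 10 µg/rat for three days together with 0.3 µg E2 at a separate site. Uterine weight was read 24 h after the last dose. Inhibition of E2-stimulated uterine growth was calculated from the mean uterine weights of the vehicle-alone, E2-alone and compound-plus-E2 groups.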

[3] = biological target: T1, Estrogen receptor (Rattus norvegicus); experiment: Antiestrogenic activity in presence of unlabeled estradiol as mean uterine weight in rats after 0.3 ug dose; type: functional
Method in brief: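 Immature female Charles Foster rats (21–23 days old, 25–40 g) were given 10 µg/rat of compound subcutaneously in 0.1 mL propylene glycol–0.9% saline (1:1, v/v) on three consecutive days. They were co-injected with 0.3 µg E2 at a different site. Controls got E2 plus vehicle. Uteri were weighed 24 h after the last injection. Values are mean ± SD, 6–9 animals.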

[4] = biological target: T1, Estrogen receptor (Rattus norvegicus); experiment: Estrogenic activity as mean uterine weight in rats on 10 ug dose; type: functional
Method in brief: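 Immature female Charles Foster rats (21–23 days old, 25–40 g) received 10 µg/rat subcutaneously, suspended in 0.1 mL propylene glycol–0.9% saline (1:1, v/v), daily for three days. Controls received vehicle alone. Uterine wet weight was taken at autopsy 24 h after the final dose and given as mean ± SD in mg from 6–9 animals.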

[5] = biological target: Anti-estrogen binding site (AEBS) (Homo sapiens) (UniProt Q15125+Q9UBM7); experiment: Relative binding affinity against Antiestrogen binding site(AEBS); type: functional; conditions: Rattus norvegicus
Method in brief: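 Rat liver microsomal fraction was first incubated 2 h at 4 °C with 2 µM diethylstilbestrol to saturate ER sites. It was then incubated 18 h at 4 °C with competitor (1×10⁻⁹ to 3×10⁻⁶ M) and ³H-tamoxifen (1×10⁻⁹ M) in 35% DMF–TEA buffer. Charcoal-dextran was added for 15 min at 4 °C, the tubes were centrifuged at 1000g, and the supernatant was counted.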

Estrogen receptor beta (Rattus norvegicus), sequence (Q62986 whole entry): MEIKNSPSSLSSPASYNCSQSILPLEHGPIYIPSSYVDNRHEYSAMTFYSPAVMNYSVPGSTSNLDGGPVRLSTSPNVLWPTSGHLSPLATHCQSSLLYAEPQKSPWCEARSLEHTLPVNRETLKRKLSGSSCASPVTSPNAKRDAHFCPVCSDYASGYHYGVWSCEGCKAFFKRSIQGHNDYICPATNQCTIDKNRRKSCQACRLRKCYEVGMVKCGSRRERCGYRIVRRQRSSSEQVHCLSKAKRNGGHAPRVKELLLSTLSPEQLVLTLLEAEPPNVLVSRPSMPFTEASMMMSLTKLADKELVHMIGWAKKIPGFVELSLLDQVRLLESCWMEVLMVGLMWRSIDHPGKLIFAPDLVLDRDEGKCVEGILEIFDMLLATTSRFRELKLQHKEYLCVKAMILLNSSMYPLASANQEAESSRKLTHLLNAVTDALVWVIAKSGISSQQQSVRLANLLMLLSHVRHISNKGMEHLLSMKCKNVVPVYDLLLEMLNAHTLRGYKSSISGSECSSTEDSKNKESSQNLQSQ

Row | Compound | relative binding affinity (RBA) [1] | inhibition [2] [%] | Mean weight [3] [mg] | Mean weight [4] [mg] | relative binding affinity (RBA) [5]
1 | C1=C(c2ccccc2)C(c2ccccc2OCCN2CCCCC2)Oc2ccccc21 (configuration not stated) | < 0.001 | 0 | 43.1 | 11.1 | –
2 | CCCCNCC(O)COc1ccc(C2Oc3ccccc3C=C2c2ccccc2)cc1 (configuration not stated) | – | 0 | 45.9 | 8.7 | –
3 | CCC1=C(c2ccccc2)C(c2ccc(OCCN3CCCC3)cc2)Oc2cc(OC)ccc21 (configuration not stated) | 2.1 | 0 | 40.6 | 34.5 | 51
4 | CC1=C(c2ccccc2)C(c2ccc(OCCN3CCCC3)cc2)Oc2ccccc21 (configuration not stated) | 9.9 | 56 | 27 | 27.2 | 150
5 | CN(C)CCOc1ccc(C2Oc3ccccc3C=C2c2ccccc2)cc1 (configuration not stated) | 0.11 | 30 | 36.5 | 33.9 | 98
6 | COc1ccc2c(c1)OC(c1ccc(OCCN3CCCC3)cc1)C(c1ccccc1)=C2 (configuration not stated) | 0.4 | 48 | – | – | 66
7 | OCC(O)COc1ccc(C2Oc3ccccc3C=C2c2ccccc2)cc1 (configuration not stated) | – | – | 38.8 | 20.7 | –
8 | C1=C(c2ccccc2)C(c2ccc(OCCN3CCCC3)cc2)Oc2ccccc21 (configuration not stated) | 0.5 | 56 | 26.6 | – | 134
9 | Oc1ccc(C2Oc3ccccc3C=C2c2ccccc2)cc1 (configuration not stated) | 0.05 | 0 | 45.5 | 12.6 | –
10 | C1=C(c2ccccc2)C(c2ccc(OCCN3CCCCC3)cc2)Oc2ccccc21 (configuration not stated) | 0.3 | 75 | – | – | 225
11 | C1=C(c2ccccc2)C(c2ccc(OCCN3CCCCCC3)cc2)Oc2ccccc21 (configuration not stated) | 0.24 | 61 | 23.1 | 19.3 | 153
12 | C1=C(c2ccccc2)C(c2cccc(OCCN3CCCCC3)c2)Oc2ccccc21 (configuration not stated) | < 0.001 | 0 | 42.2 | 17.4 | –
